Activity calls are given as the source filed them. No cut-off for these calls is given here.
Tested on: Enterococcus faecium
Assay: Inhibition of Enterococcus faecium C238 growth in presence of kanamycin A
Assay type: functional, organism-based
Method in brief: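 Two-dimensional checkerboard MIC assay per NCCLS, in duplicate, in brain heart infusion medium. Test compound in 2-fold dilutions from 8 to 512 µg/mL against kanamycin A at 100-600 µg/mL. Grown at 37 °C for 16 h; growth read at OD625, averaged, normalized to sterility controls and expressed as percent of positive growth controls.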

SMILES | Activity
CC(C)(COC(=O)CC(=O)O)[C@@H](O)C(=O)NCCC(=O)NCCSCC(=O)NC[C@H]1O[C@H](O[C@H]2[C@H](O)[C@@H](O)[C@H](N)C[C@@H]2N)[C@H](N)[C@@H](O)[C@@H]1O | inactive
CC(=O)CC(=O)OCC(C)(C)[C@@H](O)C(=O)NCCC(=O)NCCSCC(=O)NC[C@H]1O[C@H](O[C@H]2[C@H](O)[C@@H](O)[C@H](N)C[C@@H]2N)[C@H](N)[C@@H](O)[C@@H]1O | Active

— ChEMBL document CHEMBL1146024, “Synthesis and structure-activity relationships of truncated bisubstrate inhibitors of aminoglycoside 6'-N-acetyltransferases” (J Med Chem, 2006)
